Source: PubChem
UHRF1 binding = human UHRF1 methylated DNA binding inhibitors | actives 0.75% (n = 370,000) | UHRF1 binding to methylated oligo, TR-FRET | Q96T88 | inhibition, % at 4.4 µM; in the data active = inhibition above about 21%;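 also: UHRF1 SRA domain binding a hemimethylated CpG hairpin DNA probe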
SIAE inh = inhibitors of human sialic acid acetylesterase SIAE. Q9HAT2. SIAE FP-Rh probe binding, fluorescence polarization. inhibition, % at 9.66 µM. actives 0.69% (n = 370,000);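 active = inhibition above a cutoff: mean of compounds within the control limits plus 3 SD of those, cut at about 17% in these data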
Target sequence (Q9HAT2 whole entry, looked up): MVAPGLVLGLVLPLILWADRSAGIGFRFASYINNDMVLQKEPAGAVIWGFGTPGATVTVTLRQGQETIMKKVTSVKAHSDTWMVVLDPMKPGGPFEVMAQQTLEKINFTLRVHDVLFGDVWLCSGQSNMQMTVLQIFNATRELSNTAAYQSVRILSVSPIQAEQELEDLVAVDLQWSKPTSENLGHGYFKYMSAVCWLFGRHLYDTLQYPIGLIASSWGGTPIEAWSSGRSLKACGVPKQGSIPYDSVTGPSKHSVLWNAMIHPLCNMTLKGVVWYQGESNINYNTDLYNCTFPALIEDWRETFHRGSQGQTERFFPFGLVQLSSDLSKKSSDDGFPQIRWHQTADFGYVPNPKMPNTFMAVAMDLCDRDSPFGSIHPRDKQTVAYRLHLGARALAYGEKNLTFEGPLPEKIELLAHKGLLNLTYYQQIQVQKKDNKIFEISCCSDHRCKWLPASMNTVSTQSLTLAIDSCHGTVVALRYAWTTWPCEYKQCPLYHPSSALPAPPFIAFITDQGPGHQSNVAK
PRMT1 FP inh = blocks human protein arginine methyltransferase 1; Q99873; recombinant PRMT1, activity-based probe fluorescence polarization; inhibition, % at 2.79 µM; actives 1.3% (n = 370,000); AID 652257;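 active = inhibition above about 21% made by adding two undisclosed values, limit read from the data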
MBD2 DNA inh = blocks human MBD2 binding to methylated DNA | Q9UBB5 | TR-FRET, MBD2 binding to methylated oligonucleotide | inhibition, % at 4.4 µM | actives 0.31% (n = 370,000); in the data active = inhibition above about 13%
TDP2 absorb = blocks human TDP2 phosphodiesterase activity; O95551; recombinant TDP2, T5PNP hydrolysis, p-nitrophenol absorbance 415 nm; inhibition, % at 12.8 µM; actives 0.34% (n = 370,000); AID 720702;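 active = inhibition above the mean of all tested compounds plus 3 SD, set per campaign, cut at about 25% in these data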
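System – recombinant human TDP2 · Amount – 120 nM TDP2 per well · Buffer or medium – Mg2+-containing Tris-HCl buffer, pH 7.5 · Reagent – T5PNP substrate, 5 mM · Dosing – 12.8 µM single point, 1% DMSO · Incubation – 2 h at 37 °C · Measured by – epi absorbance · Read-out basis – percent inhibition · Benchmarks – high control without enzyme, low control DMSO plus TDP2 · Repeats – singlicate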
LEDGF integ inh = blocks HIV-1 LEDGF/p75-dependent DNA integration; inhibition, % at 3.7 µM; TR-FRET IN-LEDGF/p75 DNA integration, Eu/Cy5; actives 0.64% (n = 370,000);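 active = inhibition above the screen-wide mean plus 3 SD, cut at about 13% in these data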;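 also: signal is the Cy5 over europium emission ratio at 671 and 618 nm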
Each line names hits and unclear results; the compound was inactive in the other large screens. Only some compounds are listed: those with a hit (about 3.3% of all), similar ones and a draw of the others.

COc1cc(/C=N/NC(=O)c2cc(O)cc(O)c2)ccc1OC(=O)c1ccccc1	UHRF1 binding 27.7
COC1=Nc2ccccc2N2CCN=C12	none
O=C(OC12CCCN(C1)/C(=C/c1cccnc1)C2)c1ccco1 (stereo not given)	none
CC[n+]1c(/C=C/C=C/N(C(C)=O)c2ccccc2)sc2ccccc21	PRMT1 FP inh 35, LEDGF integ inh 17
CCOC(=O)C1C(c2cccc(F)c2)NC(=S)NC1(O)C(F)(F)F (stereo not given)	UHRF1 binding 29
Cc1ccc(Cc2c(-c3ccc(Br)cc3)nc3ccc(Br)cn23)cc1	none
CCCC(=O)Nc1nc2ccc(OCC)cc2s1	none
COc1ccc(-n2nnnc2C(c2cc3ccccc3o2)N2CCN(C/C=C/c3ccccc3)CC2)cc1 (stereo not given)	UHRF1 binding 23
CCN(C(=O)COC(=O)c1ccc(Sc2ncn[nH]2)c([N+](=O)[O-])c1)c1ccccc1C	none
Cn1c(C(=O)N2CCCC(C(=O)NCCCSC3CCCCC3)C2)cc2sccc21 (stereo not given)	UHRF1 binding 61
COc1ccc(NC(C)=O)cc1NC(=O)CSc1nnc(-c2ccccc2)n1N	UHRF1 binding 25.7
CCS(=O)(=O)N1Cc2ccccc2CC1C(=O)Nc1cccc(C)c1 (stereo not given)	UHRF1 binding 50
OCC[C@@H]1C[C@H](O)[C@@H](O)[C@@]2(OCc3cc(C(F)(F)F)ccc32)O1	UHRF1 binding 22
Cn1c(=O)oc2cc(S(=O)(=O)N3CCC(C(=O)N4CCN(c5ccccc5)CC4)CC3)ccc21	none
O=C(C[C@@H]1C[C@@H]2c3cc(NS(=O)(=O)c4ccc(F)cc4)ccc3O[C@@H]2[C@H](CO)O1)NCc1ccc(Oc2ccccc2)cc1	UHRF1 binding 23
COC(=O)c1ccc(CSC(=N)N)o1	none
COc1ccc(OCCn2cc(/C(N)=N/O)c3ccccc32)cc1	none
Cc1ccc(OCc2ccc(C(=O)Nc3cc(C)on3)o2)c([N+](=O)[O-])c1	none
Cc1c(N2C(=O)/C(=C/c3cccc4ccccc34)SC2=S)c(=O)n(-c2ccccc2)n1C	UHRF1 binding 31
Cc1ccc(S(=O)(=O)NC2=NCN(CCOC(=O)c3ccc([N+](=O)[O-])cc3)CN2)cc1	UHRF1 binding 60
Cc1cc(C)cc(C(=O)NCCn2cc(SCC(=O)N3CCOCC3)c3ccccc32)c1	UHRF1 binding 38
O=C(O)c1ccc(NC(=O)c2ccc(Cl)cc2)c(NC(=O)c2ccc(Cl)cc2)c1	none
Cc1ccc(C)c(NC(=O)CN(C)S(=O)(=O)c2cccc3cccnc23)c1	UHRF1 binding 27
CCCCNC(=O)C[C@@H]1C(=O)N(Cc2ccc(OC)cc2)C2=CCN(C(=O)OC(C)(C)C)C[C@]21C(=O)OCC	none
Cc1ccnc2nc(C(=O)OCC(=O)c3ccc(NC(=O)CC(C)C)cc3)nn12	none
NS(=O)(=O)c1ccc(O)c(NC(=O)c2ccc([N+](=O)[O-])o2)c1	UHRF1 binding 42, PRMT1 FP inh 22
COc1ccccc1N(CC(O)Cn1c2ccccc2c2ccccc21)S(=O)(=O)c1ccccc1 (stereo not given)	UHRF1 binding 21
COc1ccc(S(=O)(=O)Oc2ccc3ccccc3c2)cc1	none
O=C(O)CCc1ccc(-c2ccccc2)n1CC(=O)O	PRMT1 FP inh 23
CC(C)c1ccccc1-n1c(SCC(=O)N2CCc3ccccc3C2)nc2ccccc2c1=O	none
CC(NC(=O)C(=S)N1CCN(C)CC1)c1ccccc1 (stereo not given)	UHRF1 binding 21
CC(C)NC(=O)C1(C)Cc2c(-c3cccc(C(F)(F)F)c3)ccnc2O1 (stereo not given)	UHRF1 binding 37.6
COc1ccccc1N1CCN(C2CC(=O)N(c3cccc(Cl)c3)C2=O)CC1 (stereo not given)	none
Cc1ccc(-n2c(SCC(=O)Nc3ccc4cn[nH]c4c3)nnc2-c2ccccc2)cc1	none
Cc1cccc(-n2nc3c(c2NC(=O)c2ccco2)CSC3)c1C	PRMT1 FP inh 30.3, LEDGF integ inh 28.8
COc1cccc(Nc2nc(-c3ccc(O)cc3)cs2)c1	none
O=C(CSc1nc2ccccc2o1)NN=C/C=C\c1ccccc1[N+](=O)[O-]	none
COc1cc(C(=O)OC2CCCCC2=O)cc(OC)c1C (stereo not given)	UHRF1 binding 23
N=C1/C(=C\c2ccc(Br)o2)C(=O)N=C2SC(CC(=O)N3CCOCC3)=NN12	LEDGF integ inh 22
CCOC(=O)c1ccc(Nc2cnc3ccccc3n2)cc1	none
O=C(NCC(c1ccccc1)c1ccccc1)[C@H](Cc1ccccc1)NC1(C(=O)NC2CCCCC2)CCC1	none
Cc1ccc(-c2nnc(SCC(=O)NNC(=S)Nc3ccccc3)n2C2CCCCC2)cc1	none
CCOC(=O)N1CCN(C(=O)C[C@H]2C[C@@]3(C(=O)OC)C(=C[C@H](C(C)(C)C)O[C@@H]3C)N(Cc3ccc4c(c3)OCO4)C2=O)CC1	none
CC1CC(C)CN(C(=O)c2cc3cc(Br)cc(Br)c3o2)C1 (stereo not given)	UHRF1 binding 47.2
CN(CCCOC(=O)c1cccs1)C1CN(Cc2cn(Cc3ccccc3Cl)nn2)S(=O)(=O)C1 (stereo not given)	none
CSc1ccc(S(=O)(=O)NCC(=O)OC(C)C(=O)NCc2ccccc2)cc1[N+](=O)[O-] (stereo not given)	UHRF1 binding 27
O=C(O)CSC1CC(=O)N(c2cccc(Cl)c2)C1=O (stereo not given)	none
O=S(=O)(NCc1ccc2c(c1)OCO2)c1ccc2c(c1)oc1ccccc12	UHRF1 binding 29
COc1ccc(S(=O)(=O)N2CCOCC2)cc1NC(=O)Cc1c(Cl)cccc1Cl	none
CCCC(=O)N(c1ccc2oc(=O)sc2c1)S(=O)(=O)c1ccccc1	PRMT1 FP inh 50
CC(C)C[C@@H](CNCC(=O)[C@H](Cc1c[nH]c2ccccc12)NC(=O)c1[nH]cnc1C(=O)N[C@H](CN)CC(C)C)NC(=O)c1nc[nH]c1C(=O)N[C@@H](CC(=O)O)C(=O)O	UHRF1 binding 22
CCC[C@H]1[C@@H](NC(=O)C(c2ccccc2)c2ccccc2)CC[C@@]23CCCN2C(=O)CCC[C@@H]13	none
Cc1cccc(N2CCN(C(=O)C3CCN(S(=O)(=O)N4CCOCC4)CC3)CC2C)c1 (stereo not given)	UHRF1 binding 74
COC1C=CC(CNC(=O)c2cc3c(=O)n4cccc(C)c4nc3n2C)(OC)O1 (stereo not given)	UHRF1 binding 69
CCC(=O)N(Cc1ccccc1)c1ccccc1C(=O)Nc1cc(OC)ccc1OC	none
O=C(OCC(=O)c1ccc[nH]1)c1ccc(Br)cc1	none
Cc1ccccc1C(=O)Nc1nnc(S(=O)(=O)N(C)Cc2ccco2)s1	none
O=C1NN(c2ccc(F)c(Cl)c2)C(=O)/C1=C\c1cccc(OC(=O)c2cccs2)c1	PRMT1 FP inh 24
CS(=O)(=O)N1N=C(c2ccco2)CC1c1ccc(Cl)cc1 (stereo not given)	none
C/C=C/C(=O)N1CCc2cc(S(=O)(=O)N(C)Cc3ccco3)ccc21	none
CCOc1ccc(NC(=O)CSc2nncc(=O)n2N)cc1	PRMT1 FP inh 34
O=C(CSc1ccc2c(c1)OCCO2)Nc1ncccc1O	PRMT1 FP inh 23.9
COc1ccc(S[C@]2(C(=O)N3CCCC3)CC(=O)N(c3ccc4c(ccn4C)c3)[C@@H]2c2ccc(OC)cc2)cc1	none
S=C(NC1CCCCC1)N1CCN(Cc2ccccc2Cl)CC1	none
CC(=O)Nc1ccc(S(=O)(=O)NNc2cccc(C)c2)cc1	PRMT1 FP inh 23
